From ChEMBL document CHEMBL1649261, “Pharmacodynamic profile of tigecycline against methicillin-resistant Staphylococcus aureus in an experimental pneumonia model” (Antimicrob Agents Chemother, 2009)
≈ marks a conversion by molar mass, not a printed value.

Columns and labels:
Type in all cases: functional
Staphylococcus aureus [1] = experiment: Antibacterial activity against hospital-acquired methicillin-resistant Staphylococcus aureus 56 by microdilution method
How it was run: (§1)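 Tigecycline MIC measured in triplicate by broth microdilution following CLSI guidelines. Isolates were stored at −80°C in skim milk and subcultured twice on blood agar before testing.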

Staphylococcus aureus [2] = experiment: Antibacterial activity against hospital-acquired methicillin-resistant Staphylococcus aureus 152 by microdilution method; how it was run: as §1
Staphylococcus aureus [3] = experiment: Antibacterial activity against community-acquired methicillin-resistant Staphylococcus aureus 147 by microdilution method; how it was run: as §1
Staphylococcus aureus [4] = experiment: Antibacterial activity against community-acquired methicillin-resistant Staphylococcus aureus 156 by microdilution method; how it was run: as §1
Staphylococcus aureus [5] = experiment: Antibacterial activity against methicillin-susceptible Staphylococcus aureus ATCC 29213 by microdilution method; how it was run: as §1
Staphylococcus aureus [6] = experiment: Antibacterial activity against community-acquired methicillin-resistant Staphylococcus aureus 144 by microdilution method; how it was run: as §1

SMILES | MIC (Staphylococcus aureus [1]) | MIC (Staphylococcus aureus [2]) | MIC (Staphylococcus aureus [3]) | MIC (Staphylococcus aureus [4]) | MIC (Staphylococcus aureus [5]) | MIC (Staphylococcus aureus [6])
CCC[C@@H]1C[C@@H](C(=O)N[C@@H]([C@H]2O[C@H](SC)[C@H](O)[C@@H](O)[C@H]2O)[C@H](C)Cl)N(C)C1 [CLINDAMYCIN] | 0.25 µg/mL (≈ 0.588 µM) | 0.125 µg/mL (≈ 0.294 µM) | 0.125 µg/mL (≈ 0.294 µM) | ≤ 0.5 µg/mL | 0.125 µg/mL (≈ 0.294 µM) | > 16 µg/mL
C[C@H]1c2cccc(O)c2C(=O)C2=C(O)[C@]3(O)C(=O)C(C(N)=O)=C(O)[C@@H](N(C)C)[C@@H]3[C@@H](O)[C@@H]21.O [DOXYCYCLINE] | 8 µg/mL | 0.5 µg/mL | 2 µg/mL |  | 0.5 µg/mL | 0.5 µg/mL
CC[C@H]1OC(=O)[C@H](C)[C@@H](O[C@H]2C[C@@](C)(OC)[C@@H](O)[C@H](C)O2)[C@H](C)[C@@H](O[C@@H]2O[C@H](C)C[C@H](N(C)C)[C@H]2O)[C@](C)(O)C[C@@H](C)C(=O)[C@H](C)[C@@H](O)[C@]1(C)O [ERYTHROMYCIN] | 32 µg/mL (≈ 43.6 µM) | 1 µg/mL (≈ 1.36 µM) | > 32 µg/mL | > 32 µg/mL | 1 µg/mL (≈ 1.36 µM) | > 32 µg/mL
